Values belong to the molecule of their own block, whether it stands above or below them.
How the values were obtained:
[1] = molecular target: FITC-labeled ASPN peptide (FITC-ε-Ahx-Asporin) (mouse); assay: MST
[2] = test system: Aspn in differentiated H9c2 cardiomyocytes; assay: Aspn expression and release in H9c2 cardiomyocytes; assay type: cell-based; conditions: TGFβ1 stimulation of cardiomyocytes
[3] = test system: Aspn in 3T3 embryonic fibroblasts; assay: Aspn expression and release in 3T3 embryonic fibroblasts, western blot; assay type: cell-based; conditions: TGFβ1 5 ng/ml, 24 h; n = 4
Procedure, shortened: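 3T3 fibroblasts were grown in DMEM (10 mM glucose, 10% FBS, pH 7.4) and given vehicle or TGFβ1 5 ng/ml for 24 h. Intracellular Aspn came from cell lysates and extracellular Aspn from the collected media. Equal protein (Bradford) was run on 4–12% Bis-Tris gels and transferred to nitrocellulose. Blots were blocked in 5% milk 45 min, probed with anti-ASPN 1:1000 overnight at 4 °C, then peroxidase secondary 2 h RT; n = 4.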

[4] = test system: differentiated H9c2 cardiomyocytes; assay: MitoSOX staining, ROS after hypoxia-reoxygenation; assay type: cell-based; conditions: rASPN
Procedure, shortened: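 H9c2 cells were differentiated for 5 days in DMEM with 1% FBS and 1 nM retinoic acid. They were given vehicle or rASPN, then simulated hypoxia-reoxygenation; control cells stayed under normal culture. Cells were stained with MitoSOX red and imaged by fluorescence microscopy. Intensity was expressed relative to control; mean with SD, one-way ANOVA with Tukey's test.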

[5] = test system: differentiated H9c2 cardiomyocytes; assay: LDH release after hypoxia/reoxygenation; assay type: cell-based; conditions: rASPN 1 nM for 24 hrs prior to hypoxia (2 hrs) and reoxygenation (2 hrs); n = 4
H9c2 cardiomyocytes = assay: Seahorse respirometry on differentiated H9c2 cardiomyocytes; assay type: cell-based; conditions: rASPN 1 nM for 24 hrs, vs vehicle, n = 3
Procedure, shortened: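 H9c2 cells were seeded at 15,000/well and differentiated for 5 days, then given vehicle or rASPN 1 nM for 24 h. Medium was switched to XF base with glucose, pyruvate and glutamine, and cells equilibrated 45 min at 37 °C without CO₂. OCR was recorded at several time points, basally and after sequential oligomycin, FCCP and antimycin A/rotenone. Parameters were calculated from traces; mean with SD, n = 3, unpaired t-test.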

[6] = test system: differentiated H9c2 cardiomyocytes; assay: TUNEL staining after hypoxia/reoxygenation; assay type: cell-based; conditions: rASPN treatment; hypoxia-reoxygenation
Procedure, shortened: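 H9c2 cells were differentiated for 5 days (1% FBS, 1 nM retinoic acid) and given vehicle or rASPN 1 nM for 24 h. Hypoxia 2 h and reoxygenation 2 h followed. Cells were fixed in 2% PFA 15 min RT, permeabilized with 0.1% Triton X-100, TUNEL-labelled with fluorescein and counterstained with DAPI. TUNEL-positive nuclei were counted over many fields of 10–15 cells and expressed as a ratio to DAPI-stained cells; mean with SD.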

Kd [1]: 15 nM
Molecule: recombinant mouse TGFβ-1 protein (from UniProt P04202 279-390) (ligand)

Molecule: TGFβ1: Transforming growth factor β1
Aspn induction or release in extracellular media [2]: no significant induction or any release in extracellular media
expression of Aspn (intracellular) [3]: increased expression
release of Aspn into extracellular media [3]: increased release of Aspn

B1: rASPN: Recombinant asporin protein (protein, UniProt Q9BXN1 33-380, looked up)
Asporin: DMEDTDDDDDDDDDDDDDDEDNSLFPTREPRSHFFPFDLFPMCPFGCQCYSRVVHCSDLGLTSVPTNIPFDTRMLDLQNNKIKEIKENDFKGLTSLYGLILNNNKLTKIHPKAFLTTKKLRRLYLSHNQLSEIPLNLPKSLAELRIHENKVKKIQKDTFKGMNALHVLEMSANPLDNNGIEPGAFEGVTVFHIRIAEAKLTSVPKGLPPTLLELHLDYNKISTVELEDFKRYKELQRLGLGNNKITDIENGSLANIPRVREIHLENNKLKKIPSGLPELKYLQIIFLHSNSIARVGVNDFCPTVPKMKKSLYSAISLFNNPVKYWEMQPATFRCVLSRMSVQLGNFGM
ROS production (MitoSOX) [4]: significantly reduced
cell death (LDH release) [5]: reduced cell death
maximal respiration (H9c2 cardiomyocytes; FCCP as uncoupler): significant increase
spare respiratory capacity (H9c2 cardiomyocytes; FCCP as uncoupler): significant increase
ATP production (H9c2 cardiomyocytes): increased basal OCR and ATP production
basal OCR (H9c2 cardiomyocytes): increased basal OCR
non-mitochondrial OCR (H9c2 cardiomyocytes): reducing
percent TUNEL positive cells [6]: reduced percent TUNEL positive cells

Reference: publication PMC10234622 (Matrix biology : journal of the International Society for …, 2022)
